{"source": "paper PMC3773219", "about": "(Biochemistry, 2013)", "key": {"native Csk": {"test_system": "native Csk", "details": "cited from earlier work"}, "Pim1": {"target": "Pim1 (Homo sapiens, UniProt P11309)", "sequence (P11309 whole entry)": "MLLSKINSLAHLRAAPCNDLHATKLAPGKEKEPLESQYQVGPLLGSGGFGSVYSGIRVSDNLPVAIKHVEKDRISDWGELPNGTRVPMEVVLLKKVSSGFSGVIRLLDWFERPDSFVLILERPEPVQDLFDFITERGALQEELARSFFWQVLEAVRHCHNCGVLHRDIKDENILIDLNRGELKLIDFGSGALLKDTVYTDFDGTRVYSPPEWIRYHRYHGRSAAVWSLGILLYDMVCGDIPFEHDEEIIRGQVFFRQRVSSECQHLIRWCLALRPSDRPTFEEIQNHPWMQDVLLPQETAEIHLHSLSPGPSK", "test": "Enzyme coupled kinase assay, Pim1", "format": "biochemical", "details": "for reduction of Pim1 activity: relative to consensus peptide 2 (kcat/KM)", "in_short": "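His6-tagged human Pim1 was expressed in E. coli and purified on Ni-NTA. It was treated with alkaline phosphatase, and phospho and non-phospho forms were separated on Q-Sepharose. The coupled PK/LDH assay ran at room temperature with 20 mM MgCl2, 100 mM Tris pH 7.4, 1 mM ATP, 1 mM PEP, 0.2 mM NADH and 0–2400 μM peptide or PTP-PEST catalytic domain (aa 5–300). It was started with 40–1200 nM Pim1, read at A340, and initial rates were fitted for kcat, KM and/or kcat/KM.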"}, "protein kinases": {"test_system": "protein kinases", "details": "cited from earlier work"}, "MKK6": {"target": "T1, MKK6 (Homo sapiens, UniProt P52564, S207E/T211E)", "T1 sequence (P52564 1-334 S207E/T211E)": "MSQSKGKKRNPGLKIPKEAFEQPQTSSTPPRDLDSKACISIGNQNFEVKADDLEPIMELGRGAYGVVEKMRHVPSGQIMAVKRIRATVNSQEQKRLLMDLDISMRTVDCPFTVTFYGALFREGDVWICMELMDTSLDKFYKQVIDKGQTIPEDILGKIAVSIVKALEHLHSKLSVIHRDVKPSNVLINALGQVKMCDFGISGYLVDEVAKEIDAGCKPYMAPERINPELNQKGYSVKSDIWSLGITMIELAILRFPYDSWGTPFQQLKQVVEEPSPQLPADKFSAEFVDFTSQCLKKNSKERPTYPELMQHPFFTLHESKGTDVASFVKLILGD", "test": "Kinase assay by HPLC, MKK6", "format": "biochemical", "details": "peptide as MKK6 substrate"}, "GST-Csk": {"target": "GST-Csk (Homo sapiens, UniProt P41240)", "sequence (P41240 whole entry)": "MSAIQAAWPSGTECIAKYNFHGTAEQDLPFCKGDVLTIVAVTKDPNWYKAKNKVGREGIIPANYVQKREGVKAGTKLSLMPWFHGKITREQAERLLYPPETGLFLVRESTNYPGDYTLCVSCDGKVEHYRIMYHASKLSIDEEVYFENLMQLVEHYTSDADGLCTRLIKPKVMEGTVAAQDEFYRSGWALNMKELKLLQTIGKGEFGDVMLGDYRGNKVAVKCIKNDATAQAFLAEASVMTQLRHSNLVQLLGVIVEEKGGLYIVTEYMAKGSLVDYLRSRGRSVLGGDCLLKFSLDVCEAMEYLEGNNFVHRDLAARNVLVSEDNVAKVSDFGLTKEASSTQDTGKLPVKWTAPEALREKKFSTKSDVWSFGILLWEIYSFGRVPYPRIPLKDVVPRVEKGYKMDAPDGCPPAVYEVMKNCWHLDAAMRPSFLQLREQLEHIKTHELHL", "test": "Enzyme coupled kinase assay, GST-Csk", "format": "biochemical", "details": "kcat/KM with GST-Csk relative to peptide 16", "in_short": "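GST-tagged wild-type human Csk was expressed in E. coli DH5α and purified on glutathione-Sepharose. The pyruvate kinase/lactate dehydrogenase coupled assay ran at room temperature in 100 mM Tris pH 7.4 with 5 mM MnCl2, 5 mM NaCl, 5 mM KCl, 10 mM DTT, 1 mM ATP, 1 mM PEP, 0.2 mM NADH and 0–2400 μM peptide. It was started with 1–3 μM GST-Csk and A340 followed continuously. Initial rates (<2 min) were fitted to Michaelis-Menten or V = kcat[E][S]/KM.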"}}, "data": [{"molecule": "Ac-KKKKEEIYFFF-NH2 [Peptide 16, reference compound]", "values": [{"measurement": "kcat/KM", "setting": "native Csk; native Csk, previously reported", "result": 6050, "unit": "M⁻¹ s⁻¹"}]}, {"molecule": "Lck: Csk protein substrate", "values": [{"measurement": "kcat/KM of Csk protein substrates", "setting": "native Csk; protein substrates of Csk", "result": 200000, "unit": "M⁻¹ s⁻¹"}]}, {"molecule": "RYRDPTGMYY [Peptide 6]", "values": [{"measurement": "reduction of Pim1 activity", "setting": "Pim1", "result": 620, "unit": "fold"}]}, {"molecule": "AYAHPTGMYY [Peptide 5]", "values": [{"measurement": "effect of substitution on Pim1 activity", "setting": "Pim1; relative to consensus peptide 2", "result": "abolished the Pim1 activity"}]}, {"molecule": "RYRHPTPMYY [Peptide 7]", "values": [{"measurement": "reduction of Pim1 activity", "setting": "Pim1", "result": 62, "unit": "fold"}]}, {"molecule": "Nc1ncnc2c1ncn2[C@@H]1O[C@H](COP(=O)(O)OP(=O)(O)OP(O)(O)=S)[C@@H](O)[C@H]1O", "note": "[[γ-S]ATP, adenosine 5′-O-(3-thio)triphosphate]", "values": [{"measurement": "decrease of catalytic activity of kinases on substitution of [γ-S]ATP for ATP", "setting": "protein kinases", "result": "15–30 fold"}]}, {"molecule": "Ac-RRRYEILPTWNVY-NH2 [Peptide 13]", "values": [{"measurement": "Km", "setting": "MKK6", "result": "> 500", "unit": "µM"}]}, {"molecule": "Ac-DDEPIYAELADIT-NH2 [Peptide 23]", "values": [{"measurement": "more active than the previous consensus peptide (16)", "setting": "GST-Csk", "result": 11, "unit": "fold"}]}, {"molecule": "PTP-PEST: non-receptor protein tyrosine phosphatase; recombinant catalytic domain of human PTP-PEST (amino acids 5–300) (protein, UniProt Q05209 5-300, looked up, fragment, catalytic domain GST tag) EILRKFIQRVQAMKSPDHNGEDNFARDFMRLRRLSTKYRTEKIYPTATGEKEENVKKNRYKDILPFDHSRVKLTLKTPSQDSDYINANFIKGVYGPKAYVATQGPLANTVIDFWRMIWEYNVVIIVMACREFEMGRKKCERYWPLYGEDPITFAPFKISCEDEQARTDYFIRTLLLEFQNESRRLYQFHYVNWPDHDVPSSFDSILDMISLMRKYQEHEDVPICIHCSAGCGRTGAICAIDYTWNLLKAGKIPEEFNVFNLIQEMRTQRHSAVQTKEQYELVHRAIAQLFEKQLQL", "values": [{"measurement": "kcat/KM", "setting": "Pim1; recombinant PTP-PEST protein as Pim1 substrate, enzyme-coupled assay", "result": 34000, "unit": "M⁻¹ s⁻¹"}]}]}
